Hits are enriched below; roughly 2.9% of the tested compounds scored in any of these assays.
5HT1E ag = 5-HT1E receptor agonists, primary screen, cell-based, HTS; CHO 5-HT1E Ga15 NFAT-bla reporter, FRET; 0% DMSO wells, 100% control agonist wells; activation, % at 6 µM; 65,000 compounds, 0.69% hits; AID 574, 2007;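 active = activation above a set limit, the screen-wide mean activation plus 3 SD, cut at about 8.5% in these data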;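 also: 100% = positive control agonist at 1 µM giving full maximal response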
5HT1a ag = human 5-HT1a receptor agonists, primary screen, cell-based, CHO, Ga15 NFAT-bla reporter; 65,000 compounds, 0.56% hits; 5-hydroxytryptamine receptor 1A (Homo sapiens), P08908; CHO 5-HT1a Ga15 NFAT-bla reporter, FRET ratio; 0% basal, 100% maximal reference agonist; activation, % at 10 µM;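 active = activation above the screen-wide mean activation plus 3 SD, cut at about 19% in these data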;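 also: 0% = DMSO wells and 100% = 5-CT at EC100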
S1P3 ag = human S1P3 receptor agonists, primary screen, cell-based, primary and confirmation, NFAT-BLA reporter; Sphingosine 1-phosphate receptor 3 (Homo sapiens), Q99500; S1P3 NFAT-BLA reporter cells, agonism, FRET ratio; relative to 1 µM S1P, basal subtracted; activation, % at 4.5 µM; 60,000 compounds, 0.1% hits; AID 373, 2006;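 active = activation above the screen-wide mean plus 3 SD, cut at about 4.5% in these data, passing the limit was not always enough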
Target sequence (Q99500 whole entry, looked up): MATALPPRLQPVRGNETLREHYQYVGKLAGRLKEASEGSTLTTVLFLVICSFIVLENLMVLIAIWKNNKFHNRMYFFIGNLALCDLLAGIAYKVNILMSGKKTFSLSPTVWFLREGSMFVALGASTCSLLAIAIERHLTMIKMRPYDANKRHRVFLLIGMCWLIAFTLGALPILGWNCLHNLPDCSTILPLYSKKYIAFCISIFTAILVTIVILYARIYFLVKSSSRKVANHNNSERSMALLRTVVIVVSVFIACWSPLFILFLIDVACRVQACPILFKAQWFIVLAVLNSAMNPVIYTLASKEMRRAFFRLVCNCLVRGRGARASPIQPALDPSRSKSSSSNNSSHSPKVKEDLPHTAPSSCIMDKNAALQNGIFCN
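Material: Human S1P3 NFAT-BLA reporter CHO cells | Incubation: Overnight plating, 4 h compound 37 °C, 2 h substrate RT | Signal: FRET β-lactamase substrate fluorescence, excitation 405 nm, 460/535 nm emission ratio, background-subtracted | Compound: 4.5 µM final, single dose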
S1P1 ag pot = S1P1 agonists and agonism potentiators, primary screen, cell-based, primary and confirmation screens, CRE-bla reporter; S1P1 CRE-bla cells, forskolin, beta-lactamase FRET, potentiator mode; S1P1 agonist co-added at EC20, 2 nM; 100% = saturating reference agonist, 0% = basal; AID 449, 2006; 56,000 compounds, 0.57% hits; activation, % at 9.5 µM;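 active = activation above a cutoff set at the mean activation of all tested compounds plus 3 SD, cut at about 54% in these data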;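 also: forskolin at 4 µM as EC80 and the EC20 agonist is SEW2871; 100% = SEW2871 at its EC100 plus forskolin at EC80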
HTR1E antagonist = 5-HT1E receptor antagonists, primary screen, cell-based, HTS. 65,000 compounds, 0.99% hits. inhibition, % at 6 µM. 5-hydroxytryptamine receptor 1E (Homo sapiens), P28566. CHO 5-HT1E Ga15 NFAT-bla reporter, FRET, antagonist;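 active = inhibition above a set limit, the mean inhibition across every tested compound plus 3 SD, cut at about 29% in these data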;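 also: signal is the 460 over 535 nm emission ratio of beta-lactamase substrate; 0% = agonist plus DMSO wells and 100% = wells without agonist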
5-HT1A blocker = human 5-HT1a receptor antagonists, primary screen, cell-based, CHO, Ga15 NFAT-bla reporter. AID 612, 2007. 62,000 compounds, 0.68% hits. inhibition, % at 10 µM. CHO 5-HT1a Ga15 NFAT-bla reporter, antagonist mode;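 active = inhibition above the mean of all tested compounds plus 3 SD, cut at about 43% in these data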;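 also: receptor stimulated by 5-CT agonist at 100 nM near EC80; beta-lactamase reporter measured by ratiometric fluorescence of a cleavable substrate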
Numbers without * were called inactive; / = no result shown.

SMILES	5HT1E ag	5HT1a ag	S1P3 ag	S1P1 ag pot	HTR1E antagonist	5-HT1A blocker
c1cncc(-c2nc(N3CCCCCC3)c3ccccc3n2)c1	0	3	-1	-7	11	6
CCCS(=O)(=O)N1CCC(C(=O)NCC2CCCO2)CC1 (stereo not given)	-1	-2	-1	-4	11	11
CC1=C(C#N)C(NC(=O)c2ccco2)(C(F)(F)F)C(=O)N1 (stereo not given)	12*	0	-1	-43	15	-6
CCOc1ccc(-c2nc(-c3ccc(OC)cc3)no2)cc1OCC	0	-4	0	98*	-3	-4
Cc1nc(NCCCn2ccnc2)c2oc3ccccc3c2n1	-1	0	-2	15	32*	22
CC(=O)N1c2c(cc(Br)cc2S(=O)(=O)N2CCN(C(=O)c3ccco3)CC2)CC1C (stereo not given)	2	3	/	/	-6	-11
COc1ccc(CCn2c(C)cc(C(=O)CSc3nnnn3C)c2C)cc1	-1	3	14*	7	6	1
Cc1c(C(=O)c2no[n+]([O-])c2C(=O)c2cnn(C)c2C)cnn1C	-1	-1	0	-22	10	46*
CC(C)N1CC=C2C(C#N)=C(N)C(C#N)(C#N)C(c3ccccc3)C2C1 (stereo not given)	4	26*	5	12	2	/
COc1cccc(NC(=O)CSc2nc3n[nH]c(C)c3c(=N)n2-c2cccc(OC)c2)c1	1	2	0	-10	33*	-11
Cn1c(N2CCN(C(=O)NCc3ccccc3)CC2)nc2ccccc21	0	0	0	3	-2	-11
CCn1c2ccccc2c2nc3cc(OC)c(OC)cc3nc21	2	5	1	-79	45*	7
O=S(=O)(c1ccc2ccccc2c1)N(CC(O)CN1CCOCC1)c1ccccc1 (stereo not given)	0	2	-5	-12	-3	/
CCOc1ccc(N(CC(=O)Nc2ccc(C)c(C)c2)S(=O)(=O)c2c(C)noc2C)cc1	0	0	-2	28	6	18
Cc1ccc(/C=c2/sc3nnc(-c4ccccc4Cl)n3c2=O)o1	0	0	-1	-5	0	46*
Nc1nonc1/C(=N/O)N1CCCC1	-1	130*	0	8	9	17
CCOC(=O)c1cc2c(ccn2C)n1CC(=O)N1CCN(c2ccccc2OC)CC1	0	-2	-1	2	4	17
CC(C)(C)OC(=O)N1CCOCCOCCN(C(=O)OC(C)(C)C)CCOCCOCC1	0	-2	-1	-14	0	6
Cc1cc(=O)oc2cc(OCC(O)CN3CCc4ccccc4C3)ccc12 (stereo not given)	1	3	1	4	-13	8
CC(=O)c1ccccc1Oc1nc(CN2CCOCC2)nc2scc(-c3cccs3)c12	0	-2	1	16	5	33
Cc1noc(C)c1Cn1nc(C(=O)O)c2ccccc2c1=O	0	2	1	5	10	-20
COc1cc(C2C(C#N)=C(C)NC3=C2C(=O)c2ccccc23)cc(OC)c1OC (stereo not given)	1	-4	-1	-47	82*	63*
CCCOc1ccc2nc(NC(=O)OC)[nH]c2c1	0	-2	-4	-3	73*	/
Cc1cc(N2C3CCC2CC(O)(c2ccc(F)cc2)C3)nc(-c2ccccc2)n1 (stereo not given)	-1	-1	-1	17	23	43*
COc1cccc(NC(=O)N2CCC(N3CCCCC3)CC2)c1	0	-3	-1	-8	7	-2
SMILES	5HT1E ag	5HT1a ag	S1P3 ag	S1P1 ag pot	HTR1E antagonist	5-HT1A blocker
O=C(N1CCOCC1)N1CCN(S(=O)(=O)c2ccccc2)C1	-1	-2	-1	19	-11	3
O=C(NC(=O)N1CCN(c2ccccc2F)CC1)c1ccccc1	18*	17	0	5	11	5
COc1cccc(C2C=C(c3cccs3)Nc3ncnn32)c1OC (stereo not given)	0	-4	-1	9	30*	26
CCC(C)[C@@H](NC(=O)OC(C)(C)C)c1nnc(S(=O)(=O)Cc2cccc(C)c2)o1 (stereo not given in full)	2	4	-1	41	-4	51*
CNC(=O)c1ccc(-c2sc3nc(N4CCOCC4)c4c(c3c2N)CCCC4)o1	2	4	0	/	32*	6
Cc1nc2ccc3nc(NC(=O)C4COc5ccccc5O4)sc3c2s1 (stereo not given)	0	-1	0	67*	-2	-9
CCOC(=O)C(C)Oc1cccc2c(=O)n(CC(=O)NCc3ccco3)ccc12 (stereo not given)	0	-4	-2	34	38*	14
N#C/C(=C(/O)COC(=O)c1ccc2c(c1)OCCO2)c1nc2ccccc2[nH]1	1	-3	-1	-7	5	0
Cc1nc2c3c(-c4ccccc4)nc(N4CCOCC4)nc3nn2c(C)c1CCC(=O)O	0	-4	0	-32	-5	-5
COc1cccc(C2C=C(c3ccc(OC)cc3OC)Nc3nnnn32)c1 (stereo not given)	0	2	-1	13	20	8
CC(C)C[C@H](N)c1nnc(S(=O)(=O)Cc2cccc(F)c2)o1	0	-1	-2	2	20	58*
COc1ccc(S(=O)(=O)Nc2cc(Cl)ccc2OC)cc1	0	-2	0	6	30*	19
Cn1c(=O)cc(SCC(=O)NCCCN2CCOCC2)c2ccccc21	-1	-3	-1	-8	6	0
Cn1c(=O)c2c(ncn2CC(=O)OCc2ccccc2)n(C)c1=O	-1	-2	0	-10	-7	6
COc1ccccc1C(=O)N1CCc2ccccc21	20*	-4	0	-5	-1	7
COCCn1c(N)c(C(=O)OCc2ccccc2)c2nc3ccccc3nc21	2	1	0	-32	6	-30
O=C(CCCNS(=O)(=O)c1ccc(Br)cc1)N1CC[C@@]2(O)CCCC[C@H]2C1	1	-4	-1	3	7	-10
C=CS(=O)(=O)c1ccc(Oc2ccc(S(=O)(=O)C=C)cc2)cc1	-1	-4	-1	124*	103*	106*
Cc1cc(C(=O)OCC(=O)NCc2ccco2)c(C)n1-c1ccc(F)cc1	-1	-3	-1	8	37*	34
O=C(C1CCC1)N1CCc2cc(S(=O)(=O)Nc3ccc4c(c3)OCCO4)ccc21	0	-4	-1	115*	9	9
CC(C)(C)Nc1nc(SCc2ccccc2)nc(N2CCOCC2)n1	0	0	2	-69	6	-6
